Measurements pooled from the literature.
In brackets after ≈: the same amount, converted by molar mass.

`Cn1c(C(=O)Nc2ccc(Cl)cc2)cc2c(=O)n3ccccc3nc21` has an inhibition of 8% (Severe acute respiratory syndrome coronavirus 2; viral replication; Vero; 10 nM).
`COc1cc2c(cc1OC)CN(CCc1ccc(NC(=O)c3cc(OC)c(OC)cc3NC(=O)c3cnc4ccccc4c3)cc1)CC2` has an IC50 of 1480 nM (Severe acute respiratory syndrome coronavirus 2; viral replication, inhibitor; A549-ACE2).
For `C=CCNC1=C2C[C@@H](C)C[C@H](OC)[C@H](O)[C@@H](C)/C=C(\C)[C@H](OC(N)=O)[C@@H](OC)/C=C\C=C(/C)C(=O)NC(=C(c3ccccc3)C1=O)C2=O`, the IC50 was greater than 20000 nM (ARPE-19; cell growth or viability, MTT).
With `CN1CCN(C2=Nc3ccccc3Oc3ccc(Cl)cc32)CC1` the IC50 was 5750 nM (Severe acute respiratory syndrome coronavirus 2; viral replication, inhibitor; A549-ACE2).
The MIC90 of `Cc1ncc([N+](=O)[O-])n1CCO` is reported as 0.25 µg/mL (≈ 1.46 µM) (Clostridioides difficile; microbial growth).
The inhibition of `Cc1ccc(NC(=O)c2cc3c(=O)n4cccc(C)c4nc3n2C)cc1Cl` is reported as 8.11% (Severe acute respiratory syndrome coronavirus 2; viral replication; Vero; 1 nM).
`O=C(O[C@@H]1Cc2c(O)cc(O)cc2O[C@@H]1c1cc(O)c(O)c(O)c1)c1cc(O)c(O)c(O)c1` has an inhibition of 0% (Severe acute respiratory syndrome coronavirus 2; cytopathic effect; Vero C1008; 0.7812 µM).
`CC(C)(C)[C@]1(O)CCN2C[C@@H]3c4ccccc4CCc4cccc(c43)[C@H]2C1` has an IC50 of 6610 nM (Severe acute respiratory syndrome coronavirus 2; viral replication; Vero C1008).
The inhibition of `COc1ccc(C[C@@H]2c3cc(Oc4cc(C[C@@H]5c6cc(O)c(OC)cc6CCN5C)ccc4O)c(OC)cc3CCN2C)cc1` is reported as 0% (Severe acute respiratory syndrome coronavirus 2; cytopathic effect; Vero C1008; 1.562 µM).
`N#C[C@]1(CO)O[C@@H](n2cc(F)c3c(N)ncnc32)C[C@@H]1O` has an IC50 of 26 nM (Hepatitis B virus; viral replication, qPCR; HepG2.2.15; 14 days).
For `Cc1cccn2c(=O)c3cc(C(=O)Nc4ccc(N(C)C)cc4)n(C)c3nc12`, the inhibition was 80% (Severe acute respiratory syndrome coronavirus 2; viral replication; Vero; 1 µM).
The IC50 of `CCN(CC)CCCC(C)Nc1ccnc2cc(Cl)ccc12` (stereo not shown) is reported as 1580 nM (Severe acute respiratory syndrome coronavirus 2; viral replication, inhibitor; Vero C1008).
`[O-][N+]1=C(c2ccc(Cl)cc2)C2=NCCN2c2ccccc21` gave an MIC50 of 0.25 µg/mL (≈ 0.84 µM) (Clostridioides difficile; microbial growth).
With `O=C(Nc1ccccc1F)c1cc2c(=O)n3ccccc3nc2n1Cc1ccccc1` the inhibition was 87.2% (Severe acute respiratory syndrome coronavirus 2; viral replication; Vero; 0.1 µM).
The IC50 of `OC(CCN1CCCCC1)(c1ccccc1)C1CCCCC1` (stereo not shown) is reported as 3160 nM (Severe acute respiratory syndrome coronavirus 2; viral replication; A549-ACE2).
With `CC(=O)c1cccc(NC(=O)c2cc3c(=O)n4ccccc4nc3n2C)c1` the inhibition was 77% (Severe acute respiratory syndrome coronavirus 2; viral replication; Vero; 0.1 µM).
The IC50 of `CCCN1CCC=C(c2cc(-c3ccc(C)cc3)no2)C1` is reported as 2880 nM (Severe acute respiratory syndrome coronavirus 2; viral replication, inhibitor; A549-ACE2).
`CCC(CC)COC(=O)[C@H](C)N[P@](=O)(OC[C@H]1O[C@@](C#N)(c2ccc3c(N)ncnn23)[C@H](O)[C@@H]1O)Oc1ccccc1` has an inhibition of 98% (Severe acute respiratory syndrome coronavirus 2; viral replication; Vero; 10 µM).
`CC(=O)[C@H]1CC[C@H]2[C@@H]3CCC4=CC(=O)CC[C@]4(C)[C@H]3CC[C@]12C` gave an IC50 of 9330 nM (Severe acute respiratory syndrome coronavirus 2; viral replication; Vero C1008).
`N#C[C@]1(CO)O[C@@H](n2cnc3c(N)ncnc32)C[C@@H]1O` gave an IC50 of 66 nM (Hepatitis B virus; viral replication, qPCR; HepG2.2.15; 14 days).
The IC50 of `CN1CCN(CCc2ccc(Cl)c(Cl)c2)CC1` is reported as 2510 nM (Severe acute respiratory syndrome coronavirus 2; viral replication, inhibitor; A549-ACE2).
With `Cc1cc(NC(=O)c2cc3c(=O)n4cccc(C)c4nc3n2C)ccc1Br` the inhibition was 37.8% (Severe acute respiratory syndrome coronavirus 2; viral replication; Vero; 0.1 µM).
With `O=C(/C=C/c1ccc(O)c(O)c1/C=C/c1ccc(O)c(O)c1)O[C@H](Cc1ccc(O)c(O)c1)C(=O)O` the inhibition was 0% (Severe acute respiratory syndrome coronavirus 2; cytopathic effect, inhibitor; Vero C1008; 12.5 µM).
With `CCc1ccc(NC(=O)c2cc3c(=O)n4ccccc4nc3n2C)cc1` the inhibition was 6.1% (Severe acute respiratory syndrome coronavirus 2; viral replication; Vero; 10 nM).
`C=C[C@@](C)(/C=C/c1ccc(O)cc1)CCC=C(C)C` has an inhibition of 0% (Severe acute respiratory syndrome coronavirus 2; cytopathic effect; Vero C1008; 6.25 µM).
With `COc1c2c(cc3c1OCO3)[C@]13C=C[C@H](OC)C[C@@H]1[N@](C2)C[C@H]3OC(=O)c1ccc2ccccc2c1` the IC50 was greater than 10000 nM (PANC-1; cell growth or viability, WST-1).
The inhibition of `CC(C)=CCc1c(O)ccc(C(=O)/C=C/c2ccc(O)cc2)c1O` is reported as 0% (Severe acute respiratory syndrome coronavirus 2; cytopathic effect, inhibitor; Vero C1008; 3.125 µM).
`O=[N+]([O-])c1ccc(C2=[N+]([O-])c3ccccc3N3CCN=C23)cc1` gave an MIC50 of no more than 0.06 µg/mL (Clostridioides difficile; microbial growth).
